Source: ChEMBL document CHEMBL1135711, “Evaluation of the Dmt-Tic pharmacophore: conversion of a potent delta-opioid receptor antagonist into a potent delta agonist and ligands with mixed properties” (J Med Chem, 2002)
Square brackets hold non-standard residues; d marks the D form. Peptide text beside a SMILES is read from it. * marks the point of attachment. ξ: configuration not given here. Dmt = Cc1cc(O)cc(C)c1C[C@H](N)C(=O)O; Tic = O=C(O)[C@@H]1Cc2ccccc2CN1; ξTic = O=C(O)C1Cc2ccccc2CN1; NHBn = c1ccc(CN*)cc1; NHPh = c1ccc(N*)cc1

Key:
Mu-type opioid receptor [1] = target: T1, Mu-type opioid receptor (Cavia porcellus, UniProt P97266); assay: Negative logarithm of the molar concentration of an agonist to produce 50% of the maximum effect in guinea pig ileum (mu receptor) determined; assay type: functional, tissue-based
[2] = target: T2, Delta-type opioid receptor (Mus musculus, UniProt P32300); assay: Negative logarithm of the molar concentration required to double the agonist concentration to achieve the original response in mouse vas deferens (MVD); assay type: functional, tissue-based; conditions: read-out: pA2 (converted)
[3] = target: Delta-type opioid receptor (Mus musculus) (UniProt P32300); assay: Molar concentration required to double the agonist concentration to achieve the original response in mouse vas deferens (MVD); assay type: functional, tissue-based
Mu-type opioid receptor [4] = target: Mu-type opioid receptor (Rattus norvegicus, UniProt P33535); assay: Binding affinity for rat brain P2 synaptosome Opioid receptor mu 1; assay type: tissue-based
Outline: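 Equilibrium competition binding on rat brain P2 synaptosomes with [3H]DAGO for µ sites, in 50 mM HEPES pH 7.5 with MgCl2, protease inhibitors and glycerol. 120 min at 23-24 °C, GF/C filtration, ice-cold Tris/BSA washes. Nonspecific binding defined by 2 µM DAGO. 5-8 graded doses over 2-3 log units.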

[5] = target: Delta-type opioid receptor (Rattus norvegicus, UniProt P33533); assay: Binding affinity at Opioid receptor delta 1 using rat brain receptor (P2 synaptosome) assay; assay type: tissue-based
Outline: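 Competition binding at equilibrium on rat brain P2 synaptosomes with [3H]DPDPE for δ sites, in 50 mM HEPES pH 7.5 with MgCl2, protease inhibitors and glycerol. Incubation 120 min at 23-24 °C, then GF/C filtration and ice-cold Tris/BSA washes. Nonspecific binding defined by 2 µM DPDPE. 5-8 graded doses over 2-3 log units.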

Mu-type opioid receptor [6] = target: T1, Mu-type opioid receptor; assay: Negative logarithm of the molar concentration of an agonist to produce 50% of the maximum effect in guinea pig ileum (mu receptor) determined by Salvadori et al.; assay type: functional, tissue-based
Mus musculus [7] = species: Mus musculus; assay: Delta or Mu antagonist activity tested in mouse vas deferens (MVD) along with, naloxone; conditions: read-out: pA2 (converted)
Mus musculus [8] = species: Mus musculus; assay: Delta or Mu antagonist activity tested in mouse vas deferens (MVD) along with N,N-dimethyl-Dmt-Tic-OH; conditions: read-out: pA2 (converted)
Mu-type opioid receptor [9] = target: Mu-type opioid receptor (Mus musculus, UniProt P42866); assay: Opioid receptor delta 1 or Opioid receptor mu 1 antagonist activity tested in mouse vas deferens (MVD) along with N,N-dimethyl-Dmt-Tic-OH; assay type: functional, tissue-based; conditions: read-out: pA2 (converted)
[10] = target: T2, Delta-type opioid receptor; assay: Opioid receptor delta 1 or Opioid receptor mu 1 antagonist activity tested in mouse vas deferens (MVD) along with, naloxone; assay type: functional, tissue-based; conditions: read-out: pA2 (converted)

Delta-type opioid receptor (Rattus norvegicus, UniProt P33533), sequence (P33533 whole entry): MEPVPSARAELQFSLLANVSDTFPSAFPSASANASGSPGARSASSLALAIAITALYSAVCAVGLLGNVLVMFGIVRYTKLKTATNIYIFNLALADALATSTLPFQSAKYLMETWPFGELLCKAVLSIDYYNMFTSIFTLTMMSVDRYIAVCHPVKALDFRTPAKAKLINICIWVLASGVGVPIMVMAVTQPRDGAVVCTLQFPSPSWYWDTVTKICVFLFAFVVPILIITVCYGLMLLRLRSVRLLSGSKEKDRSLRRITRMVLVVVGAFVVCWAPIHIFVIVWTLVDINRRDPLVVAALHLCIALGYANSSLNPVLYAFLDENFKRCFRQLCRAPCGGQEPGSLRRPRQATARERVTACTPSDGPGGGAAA
Delta-type opioid receptor (Mus musculus), sequence (P32300 whole entry): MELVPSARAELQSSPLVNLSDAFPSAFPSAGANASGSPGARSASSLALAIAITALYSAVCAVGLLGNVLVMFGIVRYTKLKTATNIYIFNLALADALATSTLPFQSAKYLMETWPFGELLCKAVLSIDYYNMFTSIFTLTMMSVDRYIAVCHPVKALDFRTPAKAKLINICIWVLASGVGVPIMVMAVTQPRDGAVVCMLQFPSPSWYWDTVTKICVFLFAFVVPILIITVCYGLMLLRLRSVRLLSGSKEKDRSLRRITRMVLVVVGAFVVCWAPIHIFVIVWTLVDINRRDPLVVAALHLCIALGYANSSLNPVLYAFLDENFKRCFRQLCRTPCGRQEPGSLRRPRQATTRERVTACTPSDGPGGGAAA
T2 sequence (P32300 whole entry): as above
T1 sequence (P97266 whole entry): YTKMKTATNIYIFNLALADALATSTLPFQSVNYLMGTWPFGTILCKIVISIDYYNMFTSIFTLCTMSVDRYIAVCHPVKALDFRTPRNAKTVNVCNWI
Mu-type opioid receptor (Rattus norvegicus, UniProt P33535), sequence (P33535 whole entry): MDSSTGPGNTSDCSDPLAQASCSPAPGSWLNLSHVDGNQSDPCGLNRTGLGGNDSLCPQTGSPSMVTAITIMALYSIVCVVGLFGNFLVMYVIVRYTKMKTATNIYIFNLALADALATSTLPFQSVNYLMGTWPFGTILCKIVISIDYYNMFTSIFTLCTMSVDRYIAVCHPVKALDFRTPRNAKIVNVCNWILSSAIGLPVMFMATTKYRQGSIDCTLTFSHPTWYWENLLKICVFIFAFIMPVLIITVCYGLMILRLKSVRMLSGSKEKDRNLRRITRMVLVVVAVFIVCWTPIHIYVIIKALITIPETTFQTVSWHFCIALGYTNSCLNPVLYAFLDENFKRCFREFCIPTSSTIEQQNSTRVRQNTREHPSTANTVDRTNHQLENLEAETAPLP
Mu-type opioid receptor (Mus musculus, UniProt P42866), sequence (P42866 whole entry): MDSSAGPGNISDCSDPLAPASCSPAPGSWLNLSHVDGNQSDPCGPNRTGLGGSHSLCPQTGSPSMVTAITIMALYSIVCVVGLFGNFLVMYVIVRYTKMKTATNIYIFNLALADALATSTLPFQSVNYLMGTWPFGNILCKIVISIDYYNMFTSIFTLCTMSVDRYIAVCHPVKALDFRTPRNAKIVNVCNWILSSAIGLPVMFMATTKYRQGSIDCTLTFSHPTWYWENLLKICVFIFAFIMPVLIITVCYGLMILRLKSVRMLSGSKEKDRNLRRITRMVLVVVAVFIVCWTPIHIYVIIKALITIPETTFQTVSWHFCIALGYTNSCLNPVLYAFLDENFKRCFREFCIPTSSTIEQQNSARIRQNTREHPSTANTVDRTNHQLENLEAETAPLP

## C[C@@H](NC(=O)[C@@H](N)Cc1ccc(O)cc1)C(=O)N[C@@H](Cc1ccccc1)C(=O)NCC(=O)N[C@@H](Cc1ccc(O)cc1)C(=O)N1CCC[C@H]1C(=O)N[C@@H](CO)C(N)=O [DERMORPHIN]
Mu-type opioid receptor [1]
  EC50: 0.708 nM

## Cc1cc(O)cc(C)c1C[C@H](N)C(=O)N1Cc2ccccc2C[C@H]1C(=O)N[C@@H](C)C(N)=O (H-[Dmt]-[Tic]-Ala-NH2)
[2]
  Kb: 10 nM

## Cc1cc(O)cc(C)c1C[C@H](N)C(=O)N1Cc2ccccc2CC1CO (stereo partly specified)
[3]
  Activity: -7
Mu-type opioid receptor [4]
  Ki: 151 nM
[5]
  Ki: 0.44 nM

## Cc1cc(O)cc(C)c1C[C@H](N)C(=O)N1Cc2ccccc2C[C@H]1C(=O)NCC(=O)NCc1ccccc1 (H-[Dmt]-[Tic]-Gly-NHBn)
Mu-type opioid receptor [6]
  EC50: 2.69 nM
Mu-type opioid receptor [4]
  Ki: 0.16 nM
[5]
  Ki: 0.031 nM

## Cc1cc(O)cc(C)c1C[C@H](N)C(=O)N1Cc2ccccc2C[C@H]1C(=O)O (H-[Dmt]-[Tic]-OH)
[3]
  Activity: -8.2

## CC(C)[C@H](NC(=O)[C@H](CC(=O)O)NC(=O)[C@H](Cc1ccccc1)NC(=O)[C@@H](C)NC(=O)[C@@H](N)Cc1ccc(O)cc1)C(=O)N[C@H](C(=O)NCC(N)=O)C(C)C [DELTORPHIN C]
Mus musculus [7]
  Kb: 31.6 nM

## Cc1cc(O)cc(C)c1C[C@H](N)C(=O)N1Cc2ccccc2C[C@H]1C(=O)NCc1nc2ccccc2[nH]1
Mus musculus [8]
  Kb: 0.2 nM
Mus musculus [7]
  Kb: 35.5 nM

## Cc1cc(O)cc(C)c1C[C@H](N)C(=O)N1Cc2ccccc2C[C@H]1C(=O)NCCc1nc2ccccc2[nH]1
Mu-type opioid receptor [6]
  EC50: 107 nM
Mu-type opioid receptor [4]
  Ki: 5.49 nM
[5]
  Ki: 0.067 nM

## Cc1cc(O)cc(C)c1C[C@H](N)C(=O)N1Cc2ccccc2C[C@H]1C(=O)NCC(=O)Nc1ccccc1 (H-[Dmt]-[Tic]-Gly-NHPh)
Mu-type opioid receptor [9]
  Kb: 0.912 nM
[10]
  Kb: 33.9 nM

## Cc1cc(O)cc(C)c1C[C@H](N)C(=O)N1Cc2ccccc2CC1C(N)=O (stereo partly specified) (H-[Dmt]-[ξTic]-NH2)
[3]
  Activity: -7.2

## Cc1cc(O)cc(C)c1C[C@H](N)C(=O)N1Cc2ccccc2C[C@H]1c1nc2ccccc2[nH]1
[2]
  Kb: 12.6 nM
Mu-type opioid receptor [4]
  Ki: 7.22 nM
[5]
  Ki: 0.13 nM
